From ChEMBL document CHEMBL1125890, “Synthesis, calcium-channel-blocking activity, and antihypertensive activity of 4-(diarylmethyl)-1-[3-(aryloxy)propyl]piperidines and structurally related compounds” (J Med Chem, 1991)

Tests used:
Rattus norvegicus [1] = assay: Antihypertensive activity expressed as change in mean arterial blood pressure (MABP) in spontaneously hypertensive rats (SHR),at 0.5-2h after 30 mg/kg oral administration; format: functional, Artery
Outline: (§1)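 Adult male SHR, catheter implanted in carotid artery or abdominal aorta under anesthesia at least 24 h before dosing. Baseline pressure recorded 1-1.5 h. Compound given orally at 30 mg/kg as solution or suspension in 0.5% Tween 80/distilled H2O (v/v) or other vehicle. MABP read at 0.5, 1, 1.5, 2, 3, 4, 5 and 6 h. Average percent change from predose calculated per period. Paired one-tailed t test, p < 0.05. n = 3-6 rats unless noted.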

Oryctolagus cuniculus = organism: Oryctolagus cuniculus; assay: Calcium channel-blocking activity by determined by ability to antagonize calcium-induced contractions of isolated rabbit aortic strips; format: functional; conditions: Aorta, read-out: pA2 (converted)
Outline: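 Rabbit aortic strips were bathed in turn in CaCl2-containing buffer, CaCl2-free buffer, then depolarizing (KCl) CaCl2-free buffer. Cumulative CaCl2 addition induced contractions, recorded with force-displacement transducers. Responses were compared without and with 1–100 nM test compound. pA2 was calculated by the Van Rossum method from at least three tissues.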

Rattus norvegicus [2] = assay: Antihypertensive activity expressed as change in mean arterial blood pressure (MABP) in spontaneously hypertensive rats (SHR), at 3-6h after 30 mg/kg oral administration; format: functional, Artery; outline: as §1

Row | Structure (SMILES) | Change (Rattus norvegicus [1]) | Kb (Oryctolagus cuniculus) | Change (Rattus norvegicus [2])
1 | Fc1ccc(C(c2ccc(F)cc2)C2CCN(CCCOc3ccccc3)CC2)cc1 | -1% | 1.58 nM | -2%
2 | Fc1ccc(C(c2ccc(F)cc2)C2CCN(CCCOc3ccc4ccccc4c3)CC2)cc1 | -7% | 7.94 nM | -4%
3 | COc1cc(C(C)=O)ccc1OCCCN1CCC(C(C#N)(c2ccc(F)cc2)c2ccc(F)cc2)CC1 | -17% | 2 nM | -26%
4 | NC(=O)c1ccc(OCCCN2CCC(C(c3ccc(F)cc3)c3ccc(F)cc3)CC2)cc1 | -3% | 31.6 nM | -8%
5 | O=S(=O)(CCCN1CCC(C(c2ccc(F)cc2)c2ccc(F)cc2)CC1)c1ccccc1 | 2% | 20 nM | 3%
6 | COc1cc(C(C)=O)ccc1OCCCN1CCC(C(c2ccc(F)cc2)c2ccc(F)c(F)c2)CC1 (stereo not given) | -27% | 1.26 nM | -30%
7 | COc1cc(C(C)=O)ccc1OCCCN1CCC(C(c2ccc(C)cc2)c2ccc(C)cc2)CC1 | 3% | 15.8 nM | -2%
8 | Fc1ccc(C(c2ccc(F)cc2)C2CCN(CCCOc3cccc4ccccc34)CC2)cc1 | -6% | 5.01 nM | -7%
9 | Fc1ccc(C(c2ccc(F)cc2)C2CCN(CCCOc3ccc(Cl)cc3)CC2)cc1 | -15% | 2 nM | -25%
10 | COc1cc(C(C)=O)ccc1OCCCN1CCC(C(c2ccccc2)c2ccc(F)cc2)CC1 (stereo not given) | -8% | 6.31 nM | -12%
11 | COC(=O)c1ccc(OCCCN2CCC(C(c3ccc(F)cc3)c3ccc(F)cc3)CC2)c(OC)c1 | -4% | 1.26 nM | -2%
12 | COc1ccccc1OCCCN1CCC(C(c2ccc(F)cc2)c2ccc(F)cc2)CC1 | -4% | 2.51 nM | -1%
13 | COc1cc(C(=O)O)ccc1OCCCN1CCC(C(c2ccc(F)cc2)c2ccc(F)cc2)CC1 | 9% | 79.4 nM | 0%
14 | COc1cc(C(C)=O)ccc1OCCCN1CCC(C(c2ccc(F)c(F)c2)c2ccc(F)c(F)c2)CC1 | -28% | 2.51 nM | -35%
15 | COc1cc(OCCCN2CCC(C(c3ccc(F)cc3)c3ccc(F)cc3)CC2)ccc1C(C)=O | -5% | 3.16 nM | -11%
16 | Fc1ccc(C(c2ccc(F)cc2)C2CCN(CCOc3cccc4ccccc34)CC2)cc1 | -19% | 12.6 nM | -27%
17 | CC(=O)c1ccc(OCCCN2CCC(C(c3ccc(F)cc3)c3ccc(F)cc3)CC2)cc1 | -1% | 2.51 nM | 0%
18 | COc1cc(C#N)ccc1OCCCN1CCC(C(c2ccc(F)cc2)c2ccc(F)cc2)CC1 | -3% | 2 nM | -9%
19 | COc1cc(C(C)=O)ccc1OCCCN1CCC(CC(C#N)(c2ccc(F)cc2)c2ccc(F)cc2)C1 (stereo not given) | 3% | 10 nM | -7%
20 | COc1cc(C(C)=O)ccc1OCCCN1CCC(C(c2ccc(F)cc2)c2ccccn2)CC1 (stereo not given) | -3% | 158 nM | 3%
21 | COc1cc(C(C)=O)ccc1OCCCN1CCC(C(C(N)=O)(c2ccc(F)cc2)c2ccc(F)cc2)CC1 | 3% | 25.1 nM | 5%
22 | COc1cc(C(C)=O)ccc1OCCCN1CCC(C(c2ccc(Cl)cc2)c2ccc(Cl)cc2)CC1 | -3% | 2.51 nM | -9%
23 | COc1cc(C(C)=O)ccc1OCCN1CCC(C(c2ccc(F)cc2)c2ccc(F)cc2)CC1 | -4% | 6.31 nM | 0%

Row | Structure (SMILES) | Change (Rattus norvegicus [1]) | Kb (Oryctolagus cuniculus) | Change (Rattus norvegicus [2])
24 | COc1cc(C(C)=O)ccc1OCCCN1CCC(C(N)(c2ccc(F)cc2)c2ccc(F)cc2)CC1 | 1% | 31.6 nM | -10%
25 | COc1cc(C(C)=O)ccc1OCCCN1CCC(Cc2ccc(F)cc2)CC1 | -7% | 20 nM | -4%
26 | COc1ccc(OCCCN2CCC(C(c3ccc(F)cc3)c3ccc(F)cc3)CC2)cc1 | -2% | 2.51 nM | -3%
27 | COc1cc(C(C)=O)ccc1OCCCN1CCC(C(O)(c2ccc(F)c(F)c2)c2ccc(F)c(F)c2)CC1 | -5% | 2.51 nM | -24%
28 | COc1cc(C(C)=O)ccc1OCCCN1CCC(C(O)(c2ccc(F)cc2)c2ccc(F)cc2)CC1 | -5% | 10 nM | -9%
29 | COc1cc(C(C)=O)ccc1OCCCN1CCC(C(c2ccccc2)c2ccccc2)CC1 | -20% | 6.31 nM | -12%
30 | Fc1ccc(C(c2ccc(F)cc2)C2CCN(CCOc3ccc4ccccc4c3)CC2)cc1 | -16% | 3.98 nM | -30%
31 | COc1cc(C(C)=O)ccc1OCCCCN1CCC(C(c2ccc(F)cc2)c2ccc(F)cc2)CC1 | -16% | 2.51 nM | -21%
32 | COc1cc(C(C)=O)ccc1OCCCN1CCCC(C(C#N)(c2ccc(F)cc2)c2ccc(F)cc2)C1 (stereo not given) | 5% | 7.94 nM | 9%
33 | COc1cc(C(C)=O)ccc1OCCCN1CCC(C(c2ccc(F)cc2)c2ccc(F)cc2)CC1 | -15% | 1.58 nM | -22%
34 | Fc1ccc(C(c2ccc(F)cc2)C2CCN(CCCOc3ccc(Br)cc3)CC2)cc1 | -3% | 1.58 nM | -17%
35 | N#Cc1ccc(OCCCN2CCC(C(c3ccc(F)cc3)c3ccc(F)cc3)CC2)cc1 | 8% | 5.01 nM | -11%
36 | COc1cc(C(C)=O)ccc1OCCCCCCN1CCC(C(c2ccc(F)cc2)c2ccc(F)cc2)CC1 | -10% | 6.31 nM | -22%
37 | Fc1ccc(C(c2ccc(F)cc2)C2CCN(CCCCc3ccccc3)CC2)cc1 | -5% | 2.51 nM | -9%
38 | Nc1ccc(OCCCN2CCC(C(c3ccc(F)cc3)c3ccc(F)cc3)CC2)cc1 | -5% | 31.6 nM | -8%
39 | COc1cc(C(C)=O)ccc1OCCCN1CCC(C(c2cccc(F)c2)c2cccc(F)c2)CC1 | -11% | 3.16 nM | -9%
40 | COc1cc(C(C)O)ccc1OCCCN1CCC(C(c2ccc(F)cc2)c2ccc(F)cc2)CC1 (stereo not given) | -14% | 10 nM | -9%
41 | COc1ccc(C(c2ccc(OC)cc2)C2CCN(CCCOc3ccc(C(C)=O)cc3OC)CC2)cc1 | 2% | 10 nM | 1%
42 | CCc1ccc(OCCCN2CCC(C(c3ccc(F)cc3)c3ccc(F)cc3)CC2)c(OC)c1 | -9% | 2.51 nM | -7%
43 | CC(C)(C)c1ccc(OCCCN2CCC(C(c3ccc(F)cc3)c3ccc(F)cc3)CC2)cc1 | -15% | 1 nM | -10%
44 | COc1cc(C(C)=O)ccc1OCCCN1CCC(=C(c2ccc(F)cc2)c2ccc(F)cc2)CC1 | -9% | 3.98 nM | -12%
45 | CN(CCCN1CCC(C(c2ccc(F)cc2)c2ccc(F)cc2)CC1)c1ccccc1 | -3% | 2 nM | -6%
